“And” between values parts separate entries of the source, which are not always exact repeats. Identical values can stand only once.
System: HEK-293T
Assay: Multiplex assay against HEK293T;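 on Population Tubulin-Different-Phenotype (%): share of the cells with healthy nuclei that show this phenotype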
Assay type: toxicity, cell-based
Conditions: human
Method in brief: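 Live cells were stained at seeding with Hoechst33342, BioTracker Green Microtubule Cytoskeleton Dye, MitoTracker Red and Annexin V Alexa Fluor 680. Following compound addition, they were imaged on a CQ1 microscope at 37°C and 5% CO2 and gated by CellPathfinder machine learning into Hoechst high-intensity objects or normal cells, with normal cells split into healthy, pyknosed or fragmented nuclei and pyknosed cells into mitotic or apoptotic. Tubulin, mitochondrial-mass and membrane-permeability phenotypes are per cents of healthy-nucleus cells.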

[1] = 12 h, 10 µM, compound concentration 10 uM, replicate 1
[2] = 12 h, 10 µM, compound concentration 10 uM, replicate 2
[3] = 24 h, 10 µM, compound concentration 10 uM, replicate 1
[4] = 24 h, 10 µM, compound concentration 10 uM, replicate 2
[5] = 12 h, 1 µM, compound concentration 1 uM, replicate 1
[6] = 12 h, 1 µM, compound concentration 1 uM, replicate 2
[7] = 24 h, 1 µM, compound concentration 1 uM, replicate 1
[8] = 24 h, 1 µM, compound concentration 1 uM, replicate 2
[9] = 48 h, 10 µM, compound concentration 10 uM, replicate 1
[10] = 48 h, 10 µM, compound concentration 10 uM, replicate 2

For `CN1C(=O)c2sccc2N(C)c2nc(Nc3ccc(S(N)(=O)=O)cc3)ncc21`, the “Population Apoptotic (%)” value [1] was 16% and 18%, the “Population Fragmented Nuclei (%)” value [1] was 26% and 12% and the “Population Healthy Nuclei (%)” value [1] was 60% and 76%. The “Population Hoechst High Intensity Objects (%)” value [1] was 18% and 7%, the “Population Membrane Permeable-Phenotype (%)” value [1] was 4% and 3% and the “Population Mitochondria Different-Phenotype (%)” value [1] was 4% and 2%. For the same compound, the “Population Mitotic Cells (%)” value [1] was 83% and 81%, the “Population Normal (%)” value [1] was 81% and 92% and the “Population Pyknosed Nuclei (%)” value [1] was 13% and 11%. The “Population Tubulin-Different-Phenotype (%)” value [1] was 0%, the “Total Cell Count” value [1] was 672 and 727 and the “Population Apoptotic (%)” value [2] was 8% and 7%. For the same compound, the “Population Fragmented Nuclei (%)” value [2] was 8% and 4%, the “Population Healthy Nuclei (%)” value [2] was 86% and 85% and the “Population Hoechst High Intensity Objects (%)” value [2] was 1% and 2%. The “Population Membrane Permeable-Phenotype (%)” value [2] was 1% and 0%, the “Population Mitochondria Different-Phenotype (%)” value [2] was 7% and 9% and the “Population Mitotic Cells (%)” value [2] was 91% and 92%. For the same compound, the “Population Normal (%)” value [2] was 98% and 97%, the “Population Pyknosed Nuclei (%)” value [2] was 4% and 10% and the “Population Tubulin-Different-Phenotype (%)” value [2] was 4% and 1%. The “Total Cell Count” value [2] was 1564 and 1180, the “Population Apoptotic (%)” value [3] was 19% and 15% and the “Population Fragmented Nuclei (%)” value [3] was 14% and 20%. For the same compound, the “Population Healthy Nuclei (%)” value [3] was 79% and 69%, the “Population Membrane Permeable-Phenotype (%)” value [3] was 5% and the “Population Mitochondria Different-Phenotype (%)” value [3] was 2% and 3%. The “Population Mitotic Cells (%)” value [3] was 80% and 84%, the “Population Normal (%)” value [3] was 95% and 82% and the “Population Pyknosed Nuclei (%)” value [3] was 6% and 10%. The “Population Tubulin-Different-Phenotype (%)” value [3] was 1%, the “Total Cell Count” value [3] was 894 and 614 and the “Population Apoptotic (%)” value [4] was 6% and 4%. For the same compound, the “Population Fragmented Nuclei (%)” value [4] was 25% and 12%, the “Population Healthy Nuclei (%)” value [4] was 71% and 80% and the “Population Hoechst High Intensity Objects (%)” value [4] was 2%. For the same compound, the “Population Membrane Permeable-Phenotype (%)” value [4] was 3% and 1%, the “Population Mitochondria Different-Phenotype (%)” value [4] was 1% and the “Population Mitotic Cells (%)” value [4] was 93% and 95%. For the same compound, the “Population Normal (%)” value [4] was 97%, the “Population Pyknosed Nuclei (%)” value [4] was 2% and 7% and the “Population Tubulin-Different-Phenotype (%)” value [4] was 4% and 2%. For the same compound, the “Total Cell Count” value [4] was 2712 and 1180.

For `NC(=O)Nc1cc(-c2cccc(F)c2)sc1C(=O)N[C@H]1CCCNC1` [AZD-7762], the “Population Fragmented Nuclei (%)” value [5] was 18%, the “Population Healthy Nuclei (%)” value [5] was 54% and the “Population Hoechst High Intensity Objects (%)” value [5] was 13%. For the same compound, the “Population Mitochondria Different-Phenotype (%)” value [5] was 5%, the “Population Normal (%)” value [5] was 86% and the “Population Pyknosed Nuclei (%)” value [5] was 26%. The “Population Tubulin-Different-Phenotype (%)” value [5] was 3%, the “Total Cell Count” value [5] was 661 and the “Population Apoptotic (%)” value [6] was 18%. The “Population Fragmented Nuclei (%)” value [6] was 6%, the “Population Healthy Nuclei (%)” value [6] was 73% and the “Population Hoechst High Intensity Objects (%)” value [6] was 5%. The “Population Membrane Permeable-Phenotype (%)” value [6] was 5%, the “Population Mitochondria Different-Phenotype (%)” value [6] was 20% and the “Population Mitotic Cells (%)” value [6] was 81%. The “Population Normal (%)” value [6] was 94%, the “Population Pyknosed Nuclei (%)” value [6] was 19% and the “Population Tubulin-Different-Phenotype (%)” value [6] was 25%. The “Total Cell Count” value [6] was 1132, the “Population Fragmented Nuclei (%)” value [1] was 28% and 23% and the “Population Hoechst High Intensity Objects (%)” value [1] was 18% and 14%. The “Population Membrane Permeable-Phenotype (%)” value [1] was 5% and 4%, the “Population Normal (%)” value [1] was 81% and 85% and the “Population Pyknosed Nuclei (%)” value [1] was 59% and 21%. For the same compound, the “Population Apoptotic (%)” value [2] was 27% and 9%, the “Population Fragmented Nuclei (%)” value [2] was 8% and 10% and the “Population Healthy Nuclei (%)” value [2] was 28% and 66%. For the same compound, the “Population Hoechst High Intensity Objects (%)” value [2] was 4% and 2%, the “Population Membrane Permeable-Phenotype (%)” value [2] was 0% and 3% and the “Population Mitochondria Different-Phenotype (%)” value [2] was 30% and 18%. The “Population Mitotic Cells (%)” value [2] was 72% and 90%, the “Population Normal (%)” value [2] was 95% and 97% and the “Population Pyknosed Nuclei (%)” value [2] was 63% and 22%. For the same compound, the “Population Tubulin-Different-Phenotype (%)” value [2] was 14% and 21%, the “Population Apoptotic (%)” value [7] was 19% and the “Population Fragmented Nuclei (%)” value [7] was 18%. For the same compound, the “Population Healthy Nuclei (%)” value [7] was 42%, the “Population Hoechst High Intensity Objects (%)” value [7] was 12% and the “Population Membrane Permeable-Phenotype (%)” value [7] was 9%. For the same compound, the “Population Mitochondria Different-Phenotype (%)” value [7] was 7%, the “Population Mitotic Cells (%)” value [7] was 80% and the “Population Normal (%)” value [7] was 87%. For the same compound, the “Population Pyknosed Nuclei (%)” value [7] was 38%, the “Population Tubulin-Different-Phenotype (%)” value [7] was 14% and the “Total Cell Count” value [7] was 632. For the same compound, the “Population Apoptotic (%)” value [8] was 35%, the “Population Fragmented Nuclei (%)” value [8] was 8% and the “Population Healthy Nuclei (%)” value [8] was 39%. The “Population Hoechst High Intensity Objects (%)” value [8] was 6%, the “Population Membrane Permeable-Phenotype (%)” value [8] was 8% and the “Population Mitochondria Different-Phenotype (%)” value [8] was 33%. The “Population Mitotic Cells (%)” value [8] was 64%, the “Population Normal (%)” value [8] was 93% and the “Population Pyknosed Nuclei (%)” value [8] was 51%. For the same compound, the “Population Tubulin-Different-Phenotype (%)” value [8] was 62%, the “Total Cell Count” value [8] was 1019 and the “Population Apoptotic (%)” value [3] was 26% and 66%. For the same compound, the “Population Fragmented Nuclei (%)” value [3] was 22% and 33%, the “Population Hoechst High Intensity Objects (%)” value [3] was 13% and 14% and the “Population Membrane Permeable-Phenotype (%)” value [3] was 8% and 0%. For the same compound, the “Population Mitotic Cells (%)” value [3] was 73% and 33%, the “Population Normal (%)” value [3] was 86% and 85% and the “Population Pyknosed Nuclei (%)” value [3] was 36% and 58%. For the same compound, the “Population Tubulin-Different-Phenotype (%)” value [3] was 36% and 50%, the “Population Apoptotic (%)” value [4] was 52% and 23% and the “Population Fragmented Nuclei (%)” value [4] was 12% and 17%. The “Population Hoechst High Intensity Objects (%)” value [4] was 6% and 5%, the “Population Membrane Permeable-Phenotype (%)” value [4] was 10% and the “Population Mitochondria Different-Phenotype (%)” value [4] was 20% and 48%. The “Population Mitotic Cells (%)” value [4] was 47% and 76%, the “Population Normal (%)” value [4] was 93% and 95% and the “Population Pyknosed Nuclei (%)” value [4] was 80% and 47%. For the same compound, the “Population Tubulin-Different-Phenotype (%)” value [4] was 30% and 63%, the “Population Apoptotic (%)” value [9] was 75% and the “Population Fragmented Nuclei (%)” value [9] was 43%. For the same compound, the “Population Healthy Nuclei (%)” value [9] was 3%, the “Population Hoechst High Intensity Objects (%)” value [9] was 21% and the “Population Membrane Permeable-Phenotype (%)” value [9] was 0%. For the same compound, the “Population Mitochondria Different-Phenotype (%)” value [9] was 100%, the “Population Mitotic Cells (%)” value [9] was 25% and the “Population Normal (%)” value [9] was 78%. The “Population Pyknosed Nuclei (%)” value [9] was 53%, the “Population Tubulin-Different-Phenotype (%)” value [9] was 0% and the “Total Cell Count” value [9] was 191. For the same compound, the “Population Fragmented Nuclei (%)” value [10] was 13%, the “Population Healthy Nuclei (%)” value [10] was 12% and the “Population Hoechst High Intensity Objects (%)” value [10] was 8%. The “Population Membrane Permeable-Phenotype (%)” value [10] was 5%, the “Population Mitochondria Different-Phenotype (%)” value [10] was 66% and the “Population Mitotic Cells (%)” value [10] was 24%. For the same compound, the “Population Normal (%)” value [10] was 91%, the “Population Pyknosed Nuclei (%)” value [10] was 74% and the “Population Tubulin-Different-Phenotype (%)” value [10] was 61%. For the same compound, the “Total Cell Count” value [10] was 161.

Reference: ChEMBL document CHEMBL4689842, “EUbOPEN Chemogenomics Library wave 1” (2021)
